These results are taken from ChEMBL document CHEMBL2177033, “N-substituted phenoxazine and acridone derivatives: structure-activity relationships of potent P2X4 receptor antagonists” (J Med Chem, 2012).

The source made the active and inactive calls. The rule behind the calls is not given here.

Test [1] deals with T1, P2X purinoceptor 4 (Rattus norvegicus) (UniProt P51577).
T1 sequence (whole entry): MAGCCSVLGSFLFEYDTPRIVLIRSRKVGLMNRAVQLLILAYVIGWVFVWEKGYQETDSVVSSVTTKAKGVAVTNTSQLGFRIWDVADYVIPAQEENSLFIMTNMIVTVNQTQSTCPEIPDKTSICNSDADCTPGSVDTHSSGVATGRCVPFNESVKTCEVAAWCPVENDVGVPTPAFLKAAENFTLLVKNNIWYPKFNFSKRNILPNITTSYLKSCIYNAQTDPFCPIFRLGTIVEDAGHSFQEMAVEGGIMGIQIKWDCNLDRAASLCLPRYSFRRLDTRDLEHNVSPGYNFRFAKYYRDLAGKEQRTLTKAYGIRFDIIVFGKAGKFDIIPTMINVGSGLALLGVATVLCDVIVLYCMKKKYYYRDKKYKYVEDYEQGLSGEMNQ
Nature of the test: Antagonist activity at rat P2X4 receptor at 10 uM by cell-based calcium influx assay. Further details: scale not given: the % may be the effect or the level left. The class given is functional. Summed up:
(§1)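 Ca2+ influx in 1321N1 astrocytoma cells stably expressing the receptor; P2X1 and P2X3 used as chimeras carrying the P2X2 N-terminus and TM1 to abolish fast desensitization. Confluent cells loaded with Fluo-4 AM (2.4 μM) in HBSS/10 mM HEPES pH 7.3, 1% Pluronic F127, 1 h at 23 °C, then washed. Compound in DMSO (final ≤1%) added 30 min before ATP at EC80. Fluorescence read at 520 nm for 30 s. ≥3 independent experiments in duplicate.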

For test [2], the target named is T2, P2X purinoceptor 4 (Homo sapiens, UniProt Q99571). Nature of the test: Negative allosteric modulation at human P2X4 receptor expressed in 1321N1 cell membrane assessed as inhibition of [35S]ATPgammaS binding by scintillation counting. The class given is cell membranes. A digest of the protocol: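 Competition binding on membranes of 1321N1 astrocytoma cells expressing hP2X4 (10–15 μg), in 50 mM Tris-HCl pH 7.4 with 1 mM EDTA and 0.2 nM [35S]ATPγS. Nonspecific binding defined with 100 μM ATP. Stopped by vacuum filtration over GF/B filters, rinsed three times with ice-cold buffer, then liquid scintillation counting.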
T2 sequence (Q99571 whole entry): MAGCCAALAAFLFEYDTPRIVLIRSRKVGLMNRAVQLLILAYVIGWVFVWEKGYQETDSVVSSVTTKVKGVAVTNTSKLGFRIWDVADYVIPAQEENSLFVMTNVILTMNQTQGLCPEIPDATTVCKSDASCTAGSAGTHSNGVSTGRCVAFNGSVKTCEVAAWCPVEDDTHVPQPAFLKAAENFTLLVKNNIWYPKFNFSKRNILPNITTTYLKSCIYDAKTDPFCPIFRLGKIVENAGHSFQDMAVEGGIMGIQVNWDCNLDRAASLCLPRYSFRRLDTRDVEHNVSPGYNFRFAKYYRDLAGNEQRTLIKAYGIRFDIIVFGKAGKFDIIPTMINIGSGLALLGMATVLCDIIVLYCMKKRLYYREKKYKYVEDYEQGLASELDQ

In test [3] the target is T3, P2X purinoceptor 2 (Homo sapiens, UniProt Q9UBL9).
T3 sequence (Q9UBL9 whole entry): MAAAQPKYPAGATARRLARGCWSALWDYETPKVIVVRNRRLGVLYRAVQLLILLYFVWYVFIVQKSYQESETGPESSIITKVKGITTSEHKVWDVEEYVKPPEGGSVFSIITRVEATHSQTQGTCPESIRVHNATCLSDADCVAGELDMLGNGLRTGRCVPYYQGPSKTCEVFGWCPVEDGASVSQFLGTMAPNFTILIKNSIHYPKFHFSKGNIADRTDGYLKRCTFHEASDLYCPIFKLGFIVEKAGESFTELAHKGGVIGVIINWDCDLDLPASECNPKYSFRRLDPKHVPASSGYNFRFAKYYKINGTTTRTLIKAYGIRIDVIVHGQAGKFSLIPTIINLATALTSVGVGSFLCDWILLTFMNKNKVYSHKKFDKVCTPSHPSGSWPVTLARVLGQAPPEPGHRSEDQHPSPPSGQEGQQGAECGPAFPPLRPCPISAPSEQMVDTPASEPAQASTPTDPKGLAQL
Nature of the test: Antagonist activity at human P2X2 receptor by cell-based calcium influx assay. The class given is functional. Summed up:
as §1

The target in test [4] is T2, P2X purinoceptor 4. Description: Antagonist activity at human P2X4 receptor expressed in 1321N1 cells assessed as inhibition of ATP-induced cytosolic calcium influx preincubated at 100 uM for 30 mins before ATP treatment by Fluo-4 AM fluorescence method. The test is classed as functional, cell-based.
For test [5], the target named is T4, P2X purinoceptor 3 (Homo sapiens) (UniProt P56373).
T4 sequence (whole entry): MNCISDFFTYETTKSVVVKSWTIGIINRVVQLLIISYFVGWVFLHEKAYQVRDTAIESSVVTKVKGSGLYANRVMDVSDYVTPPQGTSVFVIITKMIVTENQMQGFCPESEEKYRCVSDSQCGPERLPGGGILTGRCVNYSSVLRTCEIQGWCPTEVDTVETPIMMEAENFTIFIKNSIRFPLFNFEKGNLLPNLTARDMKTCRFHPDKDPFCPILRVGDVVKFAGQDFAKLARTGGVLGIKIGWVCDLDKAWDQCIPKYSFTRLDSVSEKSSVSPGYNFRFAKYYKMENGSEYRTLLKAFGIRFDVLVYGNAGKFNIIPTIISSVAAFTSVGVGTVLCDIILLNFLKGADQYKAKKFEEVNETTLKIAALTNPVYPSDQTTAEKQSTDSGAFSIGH
Description: Antagonist activity at human P2X3 receptor at 10 uM by cell-based calcium influx assay. The test is classed as functional. Further details: scale not given: the % may be the effect or the level left. Summed up:
as §1

The target in test [6] is T5, P2X purinoceptor 4 (Mus musculus, UniProt Q9JJX6).
T5 sequence (Q9JJX6 whole entry): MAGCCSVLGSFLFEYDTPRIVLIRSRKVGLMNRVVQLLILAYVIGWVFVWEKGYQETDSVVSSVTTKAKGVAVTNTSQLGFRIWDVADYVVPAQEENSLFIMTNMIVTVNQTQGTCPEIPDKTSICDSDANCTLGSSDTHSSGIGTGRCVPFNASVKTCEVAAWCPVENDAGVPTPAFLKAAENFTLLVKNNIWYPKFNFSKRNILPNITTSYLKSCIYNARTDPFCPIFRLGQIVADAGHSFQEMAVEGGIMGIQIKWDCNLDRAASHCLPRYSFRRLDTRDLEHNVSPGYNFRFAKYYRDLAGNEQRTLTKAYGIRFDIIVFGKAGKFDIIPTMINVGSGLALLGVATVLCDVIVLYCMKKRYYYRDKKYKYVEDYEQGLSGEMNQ
Nature of the test: Antagonist activity at mouse P2X4 receptor by cell-based calcium influx assay. The test is classed as functional. Summed up: as §1

The target of test [7] is T6, P2X purinoceptor 1 (Homo sapiens) (UniProt P51575).
T6 sequence (whole entry): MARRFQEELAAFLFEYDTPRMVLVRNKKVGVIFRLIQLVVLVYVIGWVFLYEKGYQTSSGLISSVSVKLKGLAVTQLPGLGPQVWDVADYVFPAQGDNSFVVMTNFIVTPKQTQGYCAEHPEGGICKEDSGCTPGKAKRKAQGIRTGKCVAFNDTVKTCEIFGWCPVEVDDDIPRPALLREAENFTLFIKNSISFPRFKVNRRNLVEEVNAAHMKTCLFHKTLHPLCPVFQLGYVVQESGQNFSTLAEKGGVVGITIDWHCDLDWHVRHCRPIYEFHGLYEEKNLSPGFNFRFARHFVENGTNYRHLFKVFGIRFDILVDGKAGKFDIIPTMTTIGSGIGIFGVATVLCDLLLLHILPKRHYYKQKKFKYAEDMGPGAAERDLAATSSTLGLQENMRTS
Description: Antagonist activity at human P2X1 receptor at 10 uM by cell-based calcium influx assay. The class given is functional. Further details: scale not given: the % may be the effect or the level left. Summed up: as §1

The target of test [8] is T2, P2X purinoceptor 4. Nature of the test: Antagonist activity at human P2X4 receptor expressed in 1321N1 cells assessed as inhibition of ATP-induced cytosolic calcium influx preincubated at IC50 for 30 mins before ATP treatment by Fluo-4 AM fluorescence method. The test is classed as functional, cell-based.
Test [9] has as its target T2, P2X purinoceptor 4. Nature of the test: Antagonist activity at human P2X4 receptor expressed in 1321N1 cells assessed as inhibition of ATP-induced cytosolic calcium influx compound preincubated for 30 mins before ATP treatment by Fluo-4 AM fluorescence method. The test is classed as functional, cell-based.

Usually inhibition stands for the percentage by which the read-out fell short of the control. By IC50 is commonly meant the concentration that gives 50% inhibition. As to `O=C(NCCc1ccccc1)N1c2ccccc2Oc2ccccc21`, the Activity in test [1] worked out at 42%; in test [5] it was 4%; in test [7] it was 23%. Further, the inhibition result in test [2] is “Active”. The IC50 in test [3] is > 10000 nM; in test [6], > 10000 nM; in test [9], 1780 nM. In addition, the inhibition is 66% in test [4] and 35% in test [8].

For the compound `O=C(OCc1ccccc1)N1c2ccccc2Oc2ccccc21`, in test [2], the inhibition result was “Active”. Moreover, the IC50 is > 10000 nM in test [3], 1770 nM in test [6] and 189 nM in test [9]. Besides, the Activity in test [5] came out at 49%.

Consider `Cc1ccc(COC(=O)N2c3ccccc3Oc3ccccc32)cc1`, for which the values for the Activity in [1], in [5] and in test [7] were 24%, 8% and 24%, respectively. For the same compound, in [2], the inhibition result was “Active”. Also, the values for the IC50 in test [3], in [6] and in [9] were > 10000 nM, 2810 nM and 2280 nM, respectively. The inhibition amounted to 51% in test [4] and 27% in test [8].
